This is an account of results in ChEMBL document CHEMBL1142980, “Quinols as novel therapeutic agents. 7.1 Synthesis of antitumor 4-[1-(arylsulfonyl-1H-indol-2-yl)]-4-hydroxycyclohexa-2,5-dien-1-ones by Sonogashira reactions” (J Med Chem, 2007).

Test [1] in a line: Growth inhibition of NCI60 cells. Type of test: functional. The settings on record: Homo sapiens; for CC50: read-out: LC50 (the source's name). Summed up:
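Run in the NCI in vitro 60 human cancer cell line panel. Potency is given as mean GI50 and mean LC50 (µM) across the panel. Individual lines with LC50 below 1 µM are reported separately.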

Test [2] has as its system CAKI-1. The test is described as follows: Growth inhibition of human CAKI1 cells after 72 hrs by MTT assay. Type of test: functional. The settings on record: CAKI-1, 72 h, read-out: LC50 (the source's name).
The subject of test [3] is HCT-116. The test is described as follows: Growth inhibition of human HCT116 cells after 72 hrs by MTT assay. It is filed as functional, cell-based. Particulars: HCT-116, 72 h, read-out: LC50 (the source's name). Summed up: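 Human cancer cells given 72 h continuous drug exposure, growth measured by MTT assay; part of a preliminary five-line screen (colon HCT-116, HT29; breast MCF-7, MDA 468; non-small cell lung A549).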

The nature of test [4]: Growth inhibition of human LOXIMV1 cells after 72 hrs by MTT assay. Type of test: functional. The settings on record: LOX IMV1, 72 h, read-out: LC50 (the source's name).
Test [5] has as its system ACHN. The test is described as follows: Growth inhibition of human ACHN cells after 72 hrs by MTT assay. It is filed as functional. Particulars: read-out: LC50 (the source's name).
The subject of test [6] is SK-MEL-5. The test is described as follows: Growth inhibition of human SKMEL5 cells after 72 hrs by MTT assay. It is filed as functional. The settings on record: SK-MEL-5, 72 h, read-out: LC50 (the source's name). (In general: Tetrazolium dyes change colour on reduction, which living cells bring about.)
Test [7] concerns BT-549. The test can be described thus: Growth inhibition of human BT549 cells after 72 hrs by MTT assay. Particulars: BT-549, 72 h, read-out: LC50 (the source's name). It is filed as functional.
In test [8] the test system is A498. The test can be described thus: Growth inhibition of human A498 cells after 72 hrs by MTT assay. It is filed as functional. Particulars: A498, 72 h, read-out: LC50 (the source's name).

The term GI50 denotes the concentration that inhibits growth by half. Low values mean greater sensitivity of the cells, high ones lower sensitivity of the cells. As for `O=C1C=CC(O)(c2nc3ccccc3s2)C=C1`, in test [1], halving of growth (GI50) required 230 nM and the CC50 is 3390 nM.
In the case of `O=C1C=CC(O)(c2cc3ccccc3n2S(=O)(=O)c2ccccc2)C=C1`, the concentration for 50% growth inhibition (GI50) in test [1] stood at 39 nM. Further, the CC50 came to 2950 nM in test [1], 50 nM in test [2] and 30 nM in test [3].
`Cc1ccc(S(=O)(=O)n2c(C3(O)C=CC(=O)C=C3)cc3ccccc32)cc1` returned a concentration for 50% growth inhibition (GI50) in test [1] of 110 nM. Moreover, the CC50 was 7240 nM in test [1], below 10 nM in test [4], 40 nM in test [5] and below 10 nM in test [3].
Regarding `O=C1C=CC(O)(c2cc3ccccc3n2S(=O)(=O)c2cccnc2)C=C1`, in test [1], the GI50 is 410 nM and the CC50 came to 14100 nM. Also, the CC50 in test [3] turned out to be 290 nM.
In test [1], `COC(=O)CCc1ccc(S(=O)(=O)n2c(C3(O)C=CC(=O)C=C3)cc3ccccc32)cc1` registered a GI50 of 680 nM. Also, the CC50 in test [1] came out at 22900 nM; in test [6], 600 nM; in test [3], 20 nM.
Molecule `COC(=O)CCc1ccc(S(=O)(=O)n2c(C3(O)C=CC(=O)C=C3)cc3ccc(F)cc32)cc1` gave a GI50 in test [1] of 500 nM. For the same molecule, the CC50 in test [1] was found to be 10500 nM; in test [4], 810 nM; in test [7] it was 740 nM; in test [3] it was 720 nM.
As for `O=C1C=CC(O)(c2cc3ccc(F)cc3n2S(=O)(=O)c2ccc(CCC(=O)O)cc2)C=C1`, in test [1], the concentration for 50% growth inhibition (GI50) is 2500 nM and the CC50 amounted to 29500 nM.
In test [1], `CN(C)c1cccc2c(S(=O)(=O)n3c(C4(O)C=CC(=O)C=C4)cc4ccccc43)cccc12` registered a GI50 of 190 nM. The results for the CC50 in test [1], in test [8] and in test [5] were 13200 nM, 60 nM and 410 nM, respectively.
Turning to `O=C1C=CC(O)(c2cc3ccccc3n2S(=O)(=O)c2ccc(CCC(=O)O)cc2)C=C1`, in test [1], the GI50 was 2340 nM and the CC50 was 23400 nM.
In turn, `CCOC(=O)Nc1ccc(S(=O)(=O)n2c(C3(O)C=CC(=O)C=C3)cc3ccccc32)cc1` returned a GI50 in test [1] of 190 nM. In addition, the CC50 came out at 7580 nM in test [1], 600 nM in test [5] and 295 nM in test [3].
As for `O=C1C=CC(O)(c2cc3cnccc3n2S(=O)(=O)c2ccccc2)C=C1`, in test [1], it took 340 nM to inhibit growth by half (GI50). Besides, the CC50 in test [1] was found to be 13800 nM; in test [2] it was 470 nM; in test [3], 930 nM.
In test [1], `Cc1ccc(S(=O)(=O)n2c(C3(O)C=CC(=O)C=C3)cc3ccncc32)cc1` yielded a 50% growth inhibitory concentration (GI50) of 170 nM. The CC50 in test [1] was 5750 nM; in test [4], 60 nM; in test [5], 50 nM; in test [3], below 10 nM.
`O=C1C=CC(O)(c2cc3ccc(F)cc3n2S(=O)(=O)c2ccccc2)C=C1`: in test [1], halving of growth (GI50) required 16 nM and the CC50 was determined as 2240 nM.
